Activity calls are given as the source filed them. No cut-off for these calls is given here.
How the values were obtained:
Nucleic Acid [1] = experiment: Stabilization of human duplex DNA T-loop assessed as change in melting temperature at 1 uM by FRET assay; type: nucleic-acid assay
Nucleic Acid [2] = experiment: Binding affinity to human DK66 duplex DNA structure assessed as bound DNA at 5:20 DNA to drug ratio by electrospray ionization mass spectrometry; type: nucleic-acid assay
Outline: (§1)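 ESI-MS in 150 mM ammonium acetate; DNA 5 μM final (per duplex or quadruplex unit); ligand at drug/DNA ratios 0.5 to 4. Methanol (15%) added just before injection, after binding equilibrium. K1 and K2 for 1:1 and 2:1 complexes, and % bound DNA, taken from relative peak intensities assuming equal response factors. At least three repeats.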

Nucleic Acid [3] = experiment: Binding affinity to human DK66 duplex DNA structure assessed as first step association constant by electrospray ionization mass spectrometry; type: nucleic-acid assay; outline: as §1
Nucleic Acid [4] = experiment: Stabilization of 21-mer human F21T G4-telomeric quadruplex assessed as change in melting temperature at 1 uM by FRET assay; type: nucleic-acid assay
Nucleic Acid [5] = experiment: Binding affinity to human 21-TT G-quadruplex DNA structure assessed as first step association constant by electrospray ionization mass spectrometry; type: nucleic-acid assay; outline: as §1
BJ [6] = experiment: Growth inhibition of human BJ cells expressing SV40 early region EHLT at 0.5 uM on day 8 by trypan blue assay; type: functional; conditions: 192 h, read-out: GI
Outline: (§2)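 Cells seeded at 5 ×10^4 per dish; compounds freshly dissolved and added to the medium 24 h after plating, at 0.5 μM or 3 μM (3 μM only for one derivative). Cell number by Coulter counting and viability by trypan blue exclusion daily, day 1 to day 8. Growth inhibition of treated vs untreated cells calculated at days 2, 4, 6 and 8. Representative experiments in quintuplicate, SD shown.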

BJ [7] = experiment: Cell cycle arrest in human BJ cells expressing TERT assessed as accumulation at G2/M stage at 0.5 uM after 24 hrs by propidium iodide staining based flow cytometry (reference value: 17%); type: ADME
BJ [8] = experiment: Cell cycle arrest in human BJ cells expressing TERT assessed as accumulation at G2/M stage at 0.5 uM after 72 hrs by propidium iodide staining based flow cytometry (reference value: 5%); type: ADME
Nucleic Acid [9] = experiment: Binding affinity to human 21-TT G-quadruplex DNA structure assessed as bound DNA at 5:5 DNA to drug ratio by electrospray ionization mass spectrometry; type: nucleic-acid assay; outline: as §1
Nucleic Acid [10] = experiment: Binding affinity to human DK66 duplex DNA structure assessed as second step association constant by electrospray ionization mass spectrometry; type: nucleic-acid assay; outline: as §1
BJ [11] = experiment: Cell cycle arrest in human BJ cells expressing TERT assessed as accumulation at G0/G1 stage at 0.5 uM after 48 hrs by propidium iodide staining based flow cytometry (reference value: 80%); type: ADME
Nucleic Acid [12] = experiment: Binding affinity to human 21-TT G-quadruplex DNA structure assessed as bound DNA at 5:10 DNA to drug ratio by electrospray ionization mass spectrometry; type: nucleic-acid assay; outline: as §1
BJ [13] = experiment: Induction of DNA damage response in human BJ cells expressing human TERT assessed as phosphorylation of […] after 24 hrs by immunofluorescence; type: functional, cell-based
Outline: (§3)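 BJ-EHLT and BJ-hTERT fibroblasts exposed to a range of concentrations for 24 h. Fixed in 2% formaldehyde, permeabilized in 0.25% Triton X-100, immunostained for γ-H2AX and 53BP1. Percentage of positive cells scored. Three independent experiments, SD.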

Nucleic Acid [14] = experiment: Binding affinity to human DK66 duplex DNA structure assessed as bound DNA at 5:10 DNA to drug ratio by electrospray ionization mass spectrometry; type: nucleic-acid assay; outline: as §1
Nucleic Acid [15] = experiment: Binding affinity to human 21-TT G-quadruplex DNA structure assessed as second step association constant by electrospray ionization mass spectrometry; type: nucleic-acid assay; outline: as §1
BJ [16] = experiment: Cell cycle arrest in human BJ cells expressing TERT assessed as accumulation at G0/G1 stage at 0.5 uM after 24 hrs by propidium iodide staining based flow cytometry (reference value: 61%); type: ADME
Nucleic Acid [17] = experiment: Binding affinity to human 21-TT G-quadruplex DNA structure at 1:1 DNA to calf thymus DNA ratio by competitive inhibition assay; type: nucleic-acid assay; set-up: concentration or dose not given beside the values
Outline: (§4)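 ESI-MS competition: quadruplex DNA and ligand each 5 μM final, plus calf thymus DNA at duplex/quadruplex ratios 1 and 5 (by phosphate concentration), in ammonium acetate. Percentage bound quadruplex and normalized bound quadruplex (N%) measured by mass spectrometry. SD over at least three independent experiments.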

BJ [18] = experiment: Cell cycle arrest in human BJ cells expressing TERT assessed as accumulation at S stage at 0.5 uM after 96 hrs by propidium iodide staining based flow cytometry (reference value: 9%); type: ADME
BJ [19] = experiment: Induction of DNA damage response in human BJ cells expressing SV40 early region EHLT assessed as phosphorylation of […] after 24 hrs by immunofluorescence method; type: functional, cell-based; outline: as §3
BJ [20] = experiment: Cell cycle arrest in human BJ cells expressing TERT assessed as accumulation at G2/M stage at 0.5 uM after 48 hrs by propidium iodide staining based flow cytometry (reference value: 6%); type: ADME
Nucleic Acid [21] = experiment: Binding affinity to human 21-TT G-quadruplex DNA structure at 1:5 DNA to calf thymus DNA ratio by competitive inhibition assay; type: nucleic-acid assay; set-up: concentration or dose not given beside the values; outline: as §4
BJ [22] = experiment: Cell cycle arrest in human BJ cells expressing TERT assessed as accumulation at G2/M stage at 0.5 uM after 96 hrs by propidium iodide staining based flow cytometry (reference value: 4%); type: ADME
BJ [23] = experiment: Induction of DNA damage response in human BJ cells expressing human TERT assessed as phosphorylation of gamma H2AX after 24 hrs by immunofluorescence; type: functional, cell-based; outline: as §3
BJ [24] = experiment: Cell cycle arrest in human BJ cells expressing TERT assessed as accumulation at S stage at 0.5 uM after 48 hrs by propidium iodide staining based flow cytometry (reference value: 12%); type: ADME
[25] = target: Telomerase reverse transcriptase (Homo sapiens, UniProt O14746); experiment: Inhibition of human Telomerase activity in cell free system by TRAP assay
Outline: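 Cell-free TRAP: protein extract incubated with compound at 1 to 50 μM so telomerase elongates the substrate oligonucleotide. Before PCR, phenol/chloroform/isoamyl-alcohol (50:49:1) extraction removes the ligand and DNA is precipitated overnight at -20 °C. Amplification uses a 36 bp ITAS; products are resolved on 12% PAGE and stained with SYBR Green. Signals are corrected by the no-extract control and normalized to untreated, giving dose-response IC50. Mean of three experiments.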

BJ [26] = experiment: Cell cycle arrest in human BJ cells expressing TERT assessed as accumulation at G0/G1 stage at 0.5 uM after 72 hrs by propidium iodide staining based flow cytometry (reference value: 83%); type: ADME
BJ [27] = experiment: Induction of DNA damage response in human BJ cells expressing SV40 early region EHLT assessed as phosphorylation of gamma H2AX at 0.25 uM after 24 hrs by immunofluorescence method; type: functional, cell-based; outline: as §3
BJ [28] = experiment: Cell cycle arrest in human BJ cells expressing TERT assessed as accumulation at S stage at 0.5 uM after 24 hrs by propidium iodide staining based flow cytometry (reference value: 21%); type: ADME
BJ [29] = experiment: Antiproliferative activity against human BJ cells expressing SV40 early region EHLT at 0.5 uM after 24 hrs by Coulter counter method; type: functional, cell-based; outline: as §2
BJ [30] = experiment: Antiproliferative activity against human BJ cells expressing TERT at 0.5 uM after 2 to 8 days by trypan blue assay; type: cell-based; outline: as §2
BJ [31] = experiment: Cell cycle arrest in human BJ cells expressing TERT assessed as accumulation at G0/G1 stage at 0.5 uM after 96 hrs by propidium iodide staining based flow cytometry (reference value: 86%); type: ADME
BJ [32] = experiment: Cell cycle arrest in human BJ cells expressing TERT assessed as accumulation at S stage at 0.5 uM after 72 hrs by propidium iodide staining based flow cytometry (reference value: 10%); type: ADME
Nucleic Acid [33] = experiment: Binding affinity to human DK66 duplex DNA structure assessed as bound DNA at 5:5 DNA to drug ratio by electrospray ionization mass spectrometry; type: nucleic-acid assay; outline: as §1

Telomerase reverse transcriptase, sequence (O14746 whole entry): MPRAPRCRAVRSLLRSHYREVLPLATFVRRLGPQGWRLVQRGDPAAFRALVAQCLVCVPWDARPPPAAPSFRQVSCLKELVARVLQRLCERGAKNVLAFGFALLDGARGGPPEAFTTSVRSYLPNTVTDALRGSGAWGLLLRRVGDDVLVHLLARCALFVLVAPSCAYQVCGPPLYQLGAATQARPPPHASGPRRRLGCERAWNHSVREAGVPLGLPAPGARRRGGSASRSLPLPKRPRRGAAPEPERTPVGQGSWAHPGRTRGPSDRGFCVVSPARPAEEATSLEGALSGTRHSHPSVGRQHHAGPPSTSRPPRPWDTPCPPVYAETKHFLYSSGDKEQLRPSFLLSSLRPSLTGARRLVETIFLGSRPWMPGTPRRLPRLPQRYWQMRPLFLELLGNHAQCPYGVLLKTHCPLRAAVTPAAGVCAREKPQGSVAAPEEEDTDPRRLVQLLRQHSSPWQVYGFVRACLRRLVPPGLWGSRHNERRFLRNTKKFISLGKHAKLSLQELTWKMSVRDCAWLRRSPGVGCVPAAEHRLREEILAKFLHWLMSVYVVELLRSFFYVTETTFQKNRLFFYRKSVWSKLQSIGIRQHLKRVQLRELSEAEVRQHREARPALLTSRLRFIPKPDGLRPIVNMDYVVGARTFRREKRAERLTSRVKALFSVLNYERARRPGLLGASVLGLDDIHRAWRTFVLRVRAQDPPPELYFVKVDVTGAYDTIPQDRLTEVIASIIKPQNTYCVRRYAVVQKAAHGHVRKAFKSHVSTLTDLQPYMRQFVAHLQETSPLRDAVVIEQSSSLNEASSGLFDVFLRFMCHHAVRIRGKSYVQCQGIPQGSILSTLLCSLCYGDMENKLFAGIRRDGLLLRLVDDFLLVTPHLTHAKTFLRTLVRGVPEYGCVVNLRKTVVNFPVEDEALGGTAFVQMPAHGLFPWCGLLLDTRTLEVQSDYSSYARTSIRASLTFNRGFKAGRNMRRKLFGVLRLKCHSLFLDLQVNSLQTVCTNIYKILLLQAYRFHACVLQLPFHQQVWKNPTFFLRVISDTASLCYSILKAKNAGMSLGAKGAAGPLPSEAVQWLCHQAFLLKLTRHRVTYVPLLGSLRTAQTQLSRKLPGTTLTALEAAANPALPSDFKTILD

SMILES: CN1CCN(CCOCCN2C(=O)c3ccc4c5c(N6CCCCC6)cc6c7c(ccc(c8c(N9CCCCC9)cc(c3c48)C2=O)c75)C(=O)N(CCOCCN2CCN(C)CC2)C6=O)CC1
- ΔTm (Nucleic Acid [1]): -0.1 °C
- Activity (Nucleic Acid [2]): 10%
- log Ks (Nucleic Acid [3]): 3.8
- ΔTm (Nucleic Acid [4]): 5.2 °C
- log Ks (Nucleic Acid [5]): 3.9

SMILES: CN1CCN(c2cc3c4c(ccc5c6c(N7CCN(C)CC7)cc7c8c(ccc(c2c45)c86)C(=O)N(CCN2CCCCC2)C7=O)C(=O)N(CCN2CCCCC2)C3=O)CC1
- inhibition of growth at 0.5 µM (BJ [6]): 50%
- Activity (BJ [7]): 51%
- ΔTm (Nucleic Acid [1]): 2.9 °C
- Activity (BJ [8]): 58.2%
- Activity (Nucleic Acid [9]): 45%
- log Ks (Nucleic Acid [3]): 4.9
- log Ks (Nucleic Acid [10]): 4.2
- Activity (BJ [11]): 39.8%
- Activity (Nucleic Acid [12]): 77%
- Activity (BJ [13]): Dose-dependent effect
- Activity (Nucleic Acid [14]): 44%
- log Ks (Nucleic Acid [15]): 5.6
- Activity (BJ [16]): 35.1%
- Activity (Nucleic Acid [17]): 40%
- Activity (BJ [18]): 6.5%
- Activity (BJ [19]): Active
- Activity (BJ [20]): 55.2%
- Activity (Nucleic Acid [21]): 22%
- Activity (BJ [22]): 60.4%
- Activity (BJ [23]): Dose-dependent effect
- Activity (BJ [24]): 5%
- IC50 [25]: 10 µM
- Activity (BJ [26]): 35.2%
- Activity (BJ [27]): Active
- Activity (BJ [28]): 13.9%
- Activity (BJ [29]; in the assay text read “after 2 to 8 days” for “after 24 hrs”, TDE = time-dependent effect): tde
- Activity (BJ [30]): Toxic
- Activity (BJ [31]): 33.1%
- Activity (BJ [32]): 6.6%
- ΔTm (Nucleic Acid [4]): 27.4 °C
- log Ks (Nucleic Acid [5]): 5.4
- Activity (Nucleic Acid [33]): 27%

SMILES: CNCCOCCN1C(=O)c2ccc3c4c(N5CCCCC5)cc5c6c(ccc(c7c(N8CCCCC8)cc(c2c37)C1=O)c64)C(=O)N(CCOCCNC)C5=O
- ΔTm (Nucleic Acid [1]): -0.4 °C
- Activity (Nucleic Acid [2]): 9%
- Activity (Nucleic Acid [9]): 13%
- log Ks (Nucleic Acid [3]): 3.7
- Activity (Nucleic Acid [12]): 37%
- log Ks (Nucleic Acid [15]): 4.8
- ΔTm (Nucleic Acid [4]): 12.9 °C
- log Ks (Nucleic Acid [5]): 4.6

SMILES: CN(C)CCOCCN1C(=O)c2ccc3c4c(N5CCCCC5)cc5c6c(ccc(c7c(N8CCCCC8)cc(c2c37)C1=O)c64)C(=O)N(CCOCCN(C)C)C5=O
- ΔTm (Nucleic Acid [1]): 0.9 °C
- Activity (Nucleic Acid [2]): 16%
- Activity (Nucleic Acid [9]): 22.5%
- log Ks (Nucleic Acid [3]): 4
- Activity (Nucleic Acid [12]): 30%
- log Ks (Nucleic Acid [15]): 4.9
- ΔTm (Nucleic Acid [4]): 16.6 °C
- log Ks (Nucleic Acid [5]): 4.6

SMILES: CN(C)CCCN1CCN(c2cc3c4c(ccc5c6ccc7c8c(ccc(c2c45)c86)C(=O)N(CCN2CCCCC2)C7=O)C(=O)N(CCN2CCCCC2)C3=O)CC1
- inhibition of growth at 0.5 µM (BJ [6]): 50%
- Activity (BJ [7]): 54.2%
- ΔTm (Nucleic Acid [1]): 2.3 °C
- Activity (BJ [8]): 58%
- Activity (Nucleic Acid [9]): 48%
- log Ks (Nucleic Acid [3]): 5.4
- log Ks (Nucleic Acid [10]): 4.9
- Activity (BJ [11]): 35.4%
- Activity (Nucleic Acid [12]): 76%
- Activity (BJ [13]): Dose-dependent effect
- Activity (Nucleic Acid [14]): 66%
- log Ks (Nucleic Acid [15]): 5
- Activity (BJ [16]): 42%
- Activity (Nucleic Acid [17]): 46%
- Activity (BJ [18]): 7.6%
- Activity (BJ [19]): Active
- Activity (BJ [20]): 61.1%
- Activity (Nucleic Acid [21]): 32%
- Activity (BJ [22]): 54.2%
- Activity (BJ [23]): Dose-dependent effect
- Activity (BJ [24]): 3.5%
- IC50 [25]: 3 µM
- Activity (BJ [26]): 34.7%
- Activity (BJ [27]): Active
- Activity (BJ [28]): 3.8%
- Activity (BJ [29]; TDE = time-dependent effect, in the assay text read “after 2 to 8 days” for “after 24 hrs”): tde
- Activity (BJ [30]): Toxic
- Activity (BJ [31]): 38.2%
- Activity (BJ [32]): 7.3%
- ΔTm (Nucleic Acid [4]): 35.5 °C
- log Ks (Nucleic Acid [5]): 5.5
- Activity (Nucleic Acid [33]): 43%

SMILES: O=C1c2ccc3c4c(N5CCCCC5)cc5c6c(ccc(c7c(N8CCCCC8)cc(c2c37)C(=O)N1CCOCCN1CCCCC1)c64)C(=O)N(CCOCCN1CCCCC1)C5=O
- ΔTm (Nucleic Acid [1]): -0.2 °C
- Activity (Nucleic Acid [2]): 20%
- Activity (Nucleic Acid [9]): 23%
- log Ks (Nucleic Acid [3]): 4.2
- Activity (Nucleic Acid [12]): 34%
- log Ks (Nucleic Acid [15]): 4.8
- Activity (Nucleic Acid [17]): 19%
- Activity (Nucleic Acid [21]): 14%
- ΔTm (Nucleic Acid [4]): 9.3 °C
- log Ks (Nucleic Acid [5]): 4.7

SMILES: O=C1c2ccc3c4c(N5CCCCC5)cc5c6c(cc(N7CCCCC7)c(c7ccc(c2c37)C(=O)N1CCOCCN1CCCCC1)c64)C(=O)N(CCOCCN1CCCCC1)C5=O
- ΔTm (Nucleic Acid [1]): 0.1 °C
- Activity (Nucleic Acid [2]): 11%
- Activity (Nucleic Acid [9]): 20%
- log Ks (Nucleic Acid [3]): 3.8
- Activity (Nucleic Acid [12]): 30%
- log Ks (Nucleic Acid [15]): 4.8
- ΔTm (Nucleic Acid [4]): 13.1 °C
- log Ks (Nucleic Acid [5]): 4.8

— ChEMBL document CHEMBL1687886, “N-cyclic bay-substituted perylene G-quadruplex ligands have selective antiproliferative effects on cancer cells and induce telomere damage” (J Med Chem, 2011)
